How the values were obtained:
Format in all cases: functional
Mythimna separata [1] = test: Larvicidal activity against Mythimna separata (Oriental armyworm) in compound treated corn leaves at 25 mg/L at 25 +/- 1 degC measured after 4 days
Mythimna separata [2] = test: (§1) Larvicidal activity against Mythimna separata (Oriental armyworm) in compound treated corn leaves at […] at 25 +/- 1 degC measured after 4 days
Mythimna separata [3] = test: as §1; remark: listed apart in the source
Mythimna separata [4] = test: Larvicidal activity against Mythimna separata (Oriental armyworm) in compound treated corn leaves at 100 mg/L at 25 +/- 1 degC measured after 4 days
Mythimna separata [5] = test: Larvicidal activity against Mythimna separata (Oriental armyworm) in compound treated corn leaves at 10 mg/L at 25 +/- 1 degC measured after 4 days
Mythimna separata [6] = test: Larvicidal activity against Mythimna separata (Oriental armyworm ) in compound treated corn leaves at 0.5 mg/L at 25 +/- 1 degC measured after 4 days
Method in brief: (§2)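 Foliar-application assay on laboratory-reared Oriental armyworm (Mythimna (Pseudaletia) separata), run at 25 ± 1 °C. Larvae were scored dead or alive, and mortality was corrected by Abbott's formula on a 0–100% scale, where 0 = no activity and 100 = total kill. Bioassays were repeated as statistics required.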

Mythimna separata [7] = test: Larvicidal activity against Mythimna separata (Oriental armyworm) in compound treated corn leaves at 5 mg/L at 25 +/- 1 degC measured after 4 days
Mythimna separata [8] = test: Larvicidal activity against Mythimna separata (Oriental armyworm) in compound treated corn leaves at 50 mg/L at 25 +/- 1 degC measured after 4 days; method in brief: as §2
Mythimna separata [9] = test: Larvicidal activity against Mythimna separata (Oriental armyworm) in compound treated corn leaves at 1 mg/L at 25 +/- 1 degC measured after 4 days; method in brief: as §2

Work on `O=C(NC(=O)c1c(F)cccc1F)Nc1ccc(Cl)cc1` [DIFLUBENZURON] yielded an Activity (Mythimna separata [1]) of 100%, an Activity (Mythimna separata [2]) of 45% and an Activity (Mythimna separata [3]) of 100%. The Activity (Mythimna separata [4]) was 0%, the Activity (Mythimna separata [5]) was 100% and the Activity (Mythimna separata [6]) was 100%. The Activity (Mythimna separata [7]) was 100%, the Activity (Mythimna separata [8]) was 100% and the Activity (Mythimna separata [9]) was 100%.
`CNC(=O)ON=C(C)SC` [METHOMYL] gave an Activity (Mythimna separata [3]) of 0%, an Activity (Mythimna separata [4]) of 100% and an Activity (Mythimna separata [5]) of 100%. It also gave an Activity (Mythimna separata [7]) of 62%.
`Cc1cccc(OC(=O)N(C)SN(C(=O)NC(=O)c2c(F)cccc2F)c2ccc(C(F)(F)F)cc2)c1` [Penfluron-S-MTMC] gave an Activity (Mythimna separata [1]) of 100%, an Activity (Mythimna separata [2]) of 15% and an Activity (Mythimna separata [3]) of 100%. For the same compound, the Activity (Mythimna separata [5]) was 100%, the Activity (Mythimna separata [6]) was 95% and the Activity (Mythimna separata [7]) was 100%. The Activity (Mythimna separata [8]) was 100% and the Activity (Mythimna separata [9]) was 100%.
For `O=C(NC(=O)c1ccccc1Cl)Nc1ccc(OC(F)(F)F)cc1` [TRIFLUMURON], the Activity (Mythimna separata [1]) was 100%, the Activity (Mythimna separata [2]) was 20% and the Activity (Mythimna separata [3]) was 100%. For the same compound, the Activity (Mythimna separata [4]) was 0%, the Activity (Mythimna separata [5]) was 100% and the Activity (Mythimna separata [6]) was 40%. The Activity (Mythimna separata [7]) was 100%, the Activity (Mythimna separata [8]) was 100% and the Activity (Mythimna separata [9]) was 95%.

Reference: ChEMBL document CHEMBL3045515, “Insecticidal benzoylphenylurea-S-carbamate: a new propesticide with two effects of both benzoylphenylureas and carbamates” (2007)
